Test results: ChEMBL document CHEMBL1124000, “N-acylphenylalanines and related compounds. A new class of oral hypoglycemic agents” (1988)
Where a SMILES comes first, the peptide text is derived from it.

The compounds below were run on Mus musculus (assay: Hypoglycemic activity was determined as decrease in blood glucose at a dose 250 mg/kg in fasting mice after peroral administration.). Conditions: route oral.
Type: functional
Outline: (§1)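 Male ICR-CD1 mice, 5 weeks old, fasted 18 h, groups of five. Given orally as a suspension in 0.5% (carboxymethyl)cellulose-0.14 M NaCl, 1 mL/kg; vehicle-treated control group run in parallel. Doses 500, 250, 100, 50, 25 and 10 mg/kg. Blood drawn from carotid 1 h after dosing; glucose measured enzymatically by glucose-oxidase-peroxidase; Student's t test (p < 0.05).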

Row | SMILES | Decrease [%]
1 | O=C(O)[C@@H]1Cc2ccccc2CN1C(=O)c1ccccc1 | <20
2 | O=C(O)/C(=C/c1ccccc1)NC(=O)c1ccccc1 | <20
3 | O=C(N[C@@H](Cc1ccccc1)C(=O)O)c1ccncc1 | <20
4 | O=C(N[C@@H](Cc1ccccc1)C(=O)O)c1ccc2ncccc2c1 | <20
5 | O=C(O)[C@H](Cc1ccccc1)NC(=O)[C@H]1CCCN1C(=O)c1ccccc1 | <20
6 | CC(=O)N1CCC[C@H]1C(=O)N[C@@H](Cc1ccccc1)C(=O)O (Ac-Pro-Phe-OH) | <20
7 | Cc1cccc(C(=O)N[C@@H](Cc2ccccc2)C(=O)O)c1 | <20
8 | O=C(N[C@@H](Cc1ccccc1)C(=O)O)c1ccc2ccccc2n1 | <20
9 | O=C(N[C@@H](Cc1ccccc1)C(=O)O)c1cccnc1 | <20
10 | O=C(N[C@@H](Cc1ccccc1)C(=O)O)c1cccc2ccccc12 | <20
11 | O=C(N[C@@H](Cc1ccccc1)C(=O)O)C1CCCCCC1 | <20
12 | O=C(O)[C@H](Cc1ccccc1)NC(=O)[C@@H]1CCCN1C(=O)c1ccccc1 | <20
13 | Cc1ccccc1C(=O)N[C@@H](Cc1ccccc1)C(=O)O | <20
14 | O=C(O)[C@H](Cc1ccccc1)NCc1ccccc1 | <20
15 | O=C(O)/C(=C\c1ccccc1)NC(=O)c1ccccc1 | <20
16 | O=C(N[C@H](Cc1ccccc1)C(=O)O)C1CCCC1 | <20
17 | O=C(O)[C@H]1Cc2ccccc2CN1C(=O)c1ccccc1 | <20
18 | O=C(N[C@@H](Cc1ccccc1)C(=O)O)c1cnc2ccccc2c1 | <20
19 | O=C(N[C@H](Cc1ccccc1)C(=O)O)c1ccccc1 | <20

Each compound was assayed on Mus musculus (assay: Hypoglycemic activity at the lowest dose that causing 20% blood glucose decrease (fasting mice, po)). Conditions: not given.
Type: functional
Outline: as §1

Row | SMILES | Dose [mg/kg]
20 | O=C(N[C@@H](Cc1ccccc1)C(=O)O)c1ccccc1 | 150
21 | O=C(N[C@@H](Cc1ccccc1)C(=O)O)C1CCCC1 | 50
22 | O=C(N[C@@H](Cc1ccccc1)C(=O)O)c1ccc2c(c1)OCO2 | 100
23 | O=C(N[C@@H](Cc1ccccc1)C(=O)O)c1cc2ccccc2o1 | 100
24 | CCOc1ccc(C(=O)N[C@@H](Cc2ccccc2)C(=O)O)cc1 | 100
25 | Cc1ccc(C(=O)N[C@@H](Cc2ccccc2)C(=O)O)cc1 | 100
26 | CCCCNC(=O)NS(=O)(=O)c1ccc(C)cc1 [TOLBUTAMIDE] | 25
27 | O=C(NC(Cc1ccccc1)C(=O)O)c1ccccc1 (configuration not stated) | 500
28 | COc1ccc(C(=O)N[C@@H](Cc2ccccc2)C(=O)O)cc1 | 100
29 | O=C(N[C@@H](Cc1ccccc1)C(=O)O)C1CCCCC1 | 100
30 | O=C(N[C@@H](Cc1ccccc1)C(=O)O)C1CC=CCC1 (some centres not stated) | 100
31 | O=C(N[C@@H](Cc1ccccc1)C(=O)O)c1ccc2ccccc2c1 | 250
32 | O=C(N[C@@H](Cc1ccccc1)C(=O)O)c1ccc2c(c1)CCC2 | 250
